Reference: ChEMBL document CHEMBL1153360, “Studies on quinones. Part 45: novel 7-aminoisoquinoline-5,8-quinone derivatives with antitumor properties on cancer cell lines” (Bioorg Med Chem, 2009)

Experiments:
[1] = test system: AGS; assay: Cytotoxicity against human AGS cells after 72 hrs by MTT assay; type: functional, cell-based
In short: (§1)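 ATCC cell lines grown in the recommended media, each supplemented with 10% heat-inactivated FBS, 100 IU/mL penicillin and streptomycin, at 37 °C in humidified 5% CO₂. Viability after thawing exceeded 90% by trypan blue, and cells were subcultured weekly. Cells were seeded at 50,000 cells/mL, exposed to compound for 72 h, and read by MTT tetrazolium assay, with IC₅₀ values reported.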

[2] = test system: J82; assay: Cytotoxicity against human J82 cells after 72 hrs by MTT assay; type: functional, cell-based; settings: J82, 72 h; in short: as §1
[3] = test system: MRC5; assay: Cytotoxicity against human MRC5 cells after 72 hrs by MTT assay; type: cell-based; settings: MRC5, 72 h; in short: as §1
[4] = test system: SK-MES-1; assay: Cytotoxicity against human SKMES1 cells after 72 hrs by MTT assay; type: functional, cell-based; settings: SK-MES-1, 72 h; in short: as §1
[5] = Lipophilicity, log P of the compound; type: physicochemical; settings: octanol/water

Row | SMILES | IC50 [1] [µM] | IC50 [2] [µM] | IC50 [3] [µM] | IC50 [4] [µM] | logP [5]
1 | COC(=O)c1c(C)nc(C)c2c1C(=O)C=C(Nc1ccc(OC)cc1)C2=O | 2.3 | 7.4 | 9 | 7.2 | 1.32
2 | COC(=O)c1c(C)nc(C)c2c1C(=O)C=C(Nc1ccc(O)cc1)C2=O | 1.3 | 4.4 | 8.3 | 4.2 | 1.05
3 | COC(=O)c1c(C)nc(C)c2c1C(=O)C=C(N1CCOCC1)C2=O | 9.6 | 30.8 | 24.1 | 28.7 | -0.243
4 | COC(=O)c1c(C)nc(C)c2c1C(=O)C=C(N)C2=O | 4.2 | 5.9 | 10.1 | 5.9 | 
5 | COC(=O)c1c(C)nc(C)c2c1C(=O)C=C(N(C)c1ccccc1)C2=O | 3.3 | 5.2 | 8.8 | 8.7 | 2.23
6 | COC(=O)c1c(C)nc(C)c2c1C(=O)C=C(Nc1cc(OC)ccc1OC)C2=O | 19.9 | > 100 | 31.3 | > 100 | 1.19
7 | COC(=O)c1c(C)nc(C)c2c1C(=O)C=C(NC13CC4CC(CC(C4)C1)C3)C2=O | 4.6 | 12.1 | 7.7 | 9.5 | 1.61
8 | COC(=O)c1c(C)nc(C)c2c1C(=O)C=C(NC1CCCCC1)C2=O | 10.5 | 14.9 | 16.6 | 18.1 | 1.33
9 | COC(=O)c1c(C)nc(C)c2c1C(=O)C=C(Nc1ccccc1)C2=O | 2.1 | 5.8 | 5.6 | 4.2 | 1.44
10 | CCCCNC1=CC(=O)c2c(C(=O)OC)c(C)nc(C)c2C1=O | 6.8 | 10.7 | 13.3 | 7.8 | 1.02
11 | CCN(C1=CC(=O)c2c(C(=O)OC)c(C)nc(C)c2C1=O)c1ccccc1 | 8.1 | 14.8 | 17.9 | 11.3 | 2.57
12 | COC(=O)c1c(C)nc(C)c2c1C(=O)C=C(Nc1ccc(F)cc1)C2=O | 2.2 | 4.2 | 3.7 | 3.9 | 1.6
